Experimental data: ChEMBL document CHEMBL1135607, “1-Benzyl-3-(5'-hydroxymethyl-2'-furyl)indazole (YC-1) derivatives as novel inhibitors against sodium nitroprusside-induced apoptosis” (2002)

species: Rattus norvegicus; assay: Effect on the survival of rat aortic smooth muscle cells; assay type: functional; parameters: concentration or dose not given beside the values
Summary of the method: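 Rat aortic smooth muscle cells in culture, pretreated 30 min with test compound at 30 μM, then vehicle or sodium nitroprusside (1 mM) added for another 24 h. Viability read by MTT assay and TUNEL.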

Going from `OCc1ccc(-c2nn(Cc3ccccc3)c3cc(F)ccc23)o1` to `OCc1ccc(-c2nn(Cc3ccccc3)c3cc4c(cc23)OCO4)o1`, the Cell survival falls from 83.3% to 75.8%.

First: COC(=O)c1ccc(-c2nn(Cc3ccccc3)c3ccccc23)o1
Second: COc1ccc2c(-c3ccc(CO)o3)nn(Cc3ccccc3)c2c1
The Cell survival of the first is lower: 78% for the first, 84.5% for the second.

Going from SODIUM NITROPRUSSIDE to `COCc1ccc(-c2nn(Cc3ccccc3)c3ccccc23)o1`, the Cell survival rises from 41.3% to 93.2%.

First: Cc1ccc(-c2nn(Cc3ccccc3)c3ccccc23)o1
Second: CNCc1ccc(-c2nn(Cc3ccccc3)c3ccccc23)o1
The Cell survival of the first is lower: 31.1% for the first, 57.2% for the second.

Compared with `CCN(CC)Cc1ccc(-c2nn(Cc3ccccc3)c3ccccc23)o1`, `OCc1ccc(-c2nn(-c3ccccc3)c3ccccc23)o1` is higher in Cell survival: 39.7% for the first, 93.9% for the second.

`OCc1ccc(-c2nn(Cc3ccccc3)c3ccccc23)o1` showed a Cell survival of 94.7%.
